Columns and labels:
[1] = Solubility in water; type: physicochemical; settings: buffer
MDA-MB-435 = assay: Cytotoxicity against human MDA-MB-435 cells assessed as growth inhibition at 10^-5 M after 48 hrs by sulforhodamine B assay; type: functional; settings: MDA-MB-435, 48 h, read-out: GI
OVCAR-3 [2] = assay: Cytotoxicity against human OVCAR3 cells assessed as growth inhibition at 10^-5 M after 48 hrs by sulforhodamine B assay; type: functional; settings: OVCAR-3, 48 h, read-out: GI
NCI/ADR-RES = assay: Cytotoxicity against human NCI/ADR-RES cells assessed as growth inhibition at 10^-5 M after 48 hrs by sulforhodamine B assay; type: functional; settings: read-out: GI
M14 = assay: Cytotoxicity against human M14 cells assessed as growth inhibition at 10^-5 M after 48 hrs by sulforhodamine B assay; type: functional; settings: M14, 48 h, read-out: GI
SF-268 = assay: Cytotoxicity against human SF268 cells assessed as growth inhibition at 10^-5 M after 48 hrs by sulforhodamine B assay; type: functional; settings: SF-268, 48 h, read-out: GI
HCT-116 = assay: Cytotoxicity against human HCT116 cells assessed as growth inhibition at 10^-5 M after 48 hrs by sulforhodamine B assay; type: functional; settings: HCT-116, 48 h, read-out: GI
DU-145 [3] = assay: Cytotoxicity against human DU145 cells assessed as growth inhibition at 10^-5 M after 48 hrs by sulforhodamine B assay; type: functional; settings: DU-145, 48 h, read-out: GI
K562 = assay: Cytotoxicity against human K562 cells assessed as growth inhibition at 10^-5 M after 48 hrs by sulforhodamine B assay; type: functional; settings: K562, 48 h, read-out: GI
OVCAR-4 = assay: Cytotoxicity against human OVCAR4 cells assessed as growth inhibition at 10^-5 M after 48 hrs by sulforhodamine B assay; type: functional; settings: OVCAR-4, 48 h, read-out: GI
HCC 2998 = assay: Cytotoxicity against human HCC2998 cells assessed as growth inhibition at 10^-5 M after 48 hrs by sulforhodamine B assay; type: functional; settings: HCC 2998, 48 h, read-out: GI
SN12C = assay: Cytotoxicity against human SN12C cells assessed as growth inhibition at 10^-5 M after 48 hrs by sulforhodamine B assay; type: functional; settings: read-out: GI
RXF 393 = assay: Cytotoxicity against human RXF393 cells assessed as growth inhibition at 10^-5 M after 48 hrs by sulforhodamine B assay; type: functional; settings: RXF 393, 48 h, read-out: GI
CCRF-CEM = assay: Cytotoxicity against human CCRF-CEM cells assessed as growth inhibition at 10^-5 M after 48 hrs by sulforhodamine B assay; type: functional; settings: read-out: GI
MCF7 [4] = assay: Cytotoxicity against human MCF7 cells assessed as growth inhibition at 10^-5 M after 48 hrs by sulforhodamine B assay; type: functional; settings: MCF7, 48 h, read-out: GI
NCI-H460 [5] = assay: Cytotoxicity against human NCI-H460 cells assessed as growth inhibition at 10^-5 M after 48 hrs by sulforhodamine B assay; type: functional; settings: NCI-H460, 48 h, read-out: GI
Hs-578T = assay: Cytotoxicity against human HS578T cells assessed as growth inhibition at 10^-5 M after 48 hrs by sulforhodamine B assay; type: functional; settings: read-out: GI
KM12 = assay: Cytotoxicity against human KM12 cells assessed as growth inhibition at 10^-5 M after 48 hrs by sulforhodamine B assay; type: functional; settings: KM12, 48 h, read-out: GI
EKVX = assay: Cytotoxicity against human EKVX cells assessed as growth inhibition at 10^-5 M after 48 hrs by sulforhodamine B assay; type: functional; settings: read-out: GI
A549 [6] = assay: Cytotoxicity against human A549/ATCC cells assessed as growth inhibition at 10^-5 M after 48 hrs by sulforhodamine B assay; type: functional; settings: A549, 48 h, read-out: GI
NCI-H522 = assay: Cytotoxicity against human NCI-H522 cells assessed as growth inhibition at 10^-5 M after 48 hrs by sulforhodamine B assay; type: functional; settings: NCI-H522, 48 h, read-out: GI
MDA-MB-231 = assay: Cytotoxicity against human MDA-MB-231/ATCC cells assessed as growth inhibition at 10^-5 M after 48 hrs by sulforhodamine B assay; type: functional; settings: MDA-MB-231, 48 h, read-out: GI
SK-MEL-2 = assay: Cytotoxicity against human SK-MEL-2 cells assessed as growth inhibition at 10^-5 M after 48 hrs by sulforhodamine B assay; type: functional; settings: SK-MEL-2, 48 h, read-out: GI
COLO 205 [7] = assay: Cytotoxicity against human COLO205 cells assessed as growth inhibition at 10^-5 M after 48 hrs by sulforhodamine B assay; type: functional; settings: COLO 205, 48 h, read-out: GI
SF-295 [8] = assay: Cytotoxicity against human SF295 cells assessed as growth inhibition at 10^-5 M after 48 hrs by sulforhodamine B assay; type: functional; settings: SF-295, 48 h, read-out: GI
MDA-MB-468 = assay: Cytotoxicity against human MDA-MB-468 cells assessed as growth inhibition at 10^-5 M after 48 hrs by sulforhodamine B assay; type: functional; settings: MDA-MB-468, 48 h, read-out: GI
OVCAR-5 = assay: Cytotoxicity against human OVCAR5 cells assessed as growth inhibition at 10^-5 M after 48 hrs by sulforhodamine B assay; type: functional; settings: OVCAR-5, 48 h, read-out: GI
UO-31 = assay: Cytotoxicity against human UO31 cells assessed as growth inhibition at 10^-5 M after 48 hrs by sulforhodamine B assay; type: functional; settings: UO-31, 48 h, read-out: GI
NCI-H322M = assay: Cytotoxicity against human NCI-H322M cells assessed as growth inhibition at 10^-5 M after 48 hrs by sulforhodamine B assay; type: functional; settings: read-out: GI
SK-OV-3 = assay: Cytotoxicity against human SKOV3 cells assessed as growth inhibition at 10^-5 M after 48 hrs by sulforhodamine B assay; type: functional; settings: SK-OV-3, 48 h, read-out: GI
[9] = Inhibition of bovine brain tubulin polymerization after 30 mins by turbidimetry analysis; set-up: species or system Bos taurus
Summary of the method: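 Lyophilized bovine brain tubulin (97%) reconstituted to 5 mg/mL in 80 mM PIPES pH 6.9, 2 mM MgCl₂, 0.5 mM EGTA, 1.0 mM GTP and 5% glycerol. Compound in DMSO was added to this solution in a quartz cuvette at 0 °C. Assembly was followed as the rise in absorbance at 340 nm at 37 °C. IC₅₀ is the molar concentration halving the extent of assembly after 30 min.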

SF-539 = assay: Cytotoxicity against human SF539 cells assessed as growth inhibition at 10^-5 M after 48 hrs by sulforhodamine B assay; type: functional; settings: SF-539, 48 h, read-out: GI
HCT-15 = assay: Cytotoxicity against human HCT15 cells assessed as growth inhibition at 10^-5 M after 48 hrs by sulforhodamine B assay; type: functional; settings: HCT-15, 48 h, read-out: GI
SK-MEL-28 = assay: Cytotoxicity against human SK-MEL-28 cells assessed as growth inhibition at 10^-5 M after 48 hrs by sulforhodamine B assay; type: functional; settings: SK-MEL-28, 48 h, read-out: GI
CAKI-1 = assay: Cytotoxicity against human Caki1 cells assessed as growth inhibition at 10^-5 M after 48 hrs by sulforhodamine B assay; type: functional; settings: CAKI-1, 48 h, read-out: GI
HL-60(TB) = assay: Cytotoxicity against human HL-60(TB) cells assessed as growth inhibition at 10^-5 M after 48 hrs by sulforhodamine B assay; type: functional; settings: HL-60, 48 h, read-out: GI
UACC-62 = assay: Cytotoxicity against human UACC62 cells assessed as growth inhibition at 10^-5 M after 48 hrs by sulforhodamine B assay; type: functional; settings: UACC-62, 48 h, read-out: GI
A549 [10] = assay: Cytotoxicity against human A549 cells after 48 hrs by sulforhodamine B assay; type: functional; settings: A549, 48 h
HL-60 = assay: Cytotoxicity against human HL60 cells after 48 hrs by sulforhodamine B assay; type: functional; settings: HL-60, 48 h
A498 = assay: Cytotoxicity against human A498 cells after 48 hrs by sulforhodamine B assay; type: functional; settings: A498, 48 h
NCI-H460 [11] = assay: Cytotoxicity against human NCI-H460 cells after 48 hrs by sulforhodamine B assay; type: functional; settings: NCI-H460, 48 h
DU-145 [12] = assay: Cytotoxicity against human DU145 cells after 48 hrs by sulforhodamine B assay; type: functional; settings: DU-145, 48 h
HT-29 = assay: Cytotoxicity against human HT29 cells after 48 hrs by sulforhodamine B assay; type: functional; settings: HT-29, 48 h
MCF7 [13] = assay: Cytotoxicity against human MCF7 cells after 48 hrs by sulforhodamine B assay; type: functional; settings: MCF7, 48 h
OVCAR-3 [14] = assay: Cytotoxicity against human OVCAR3 cells after 48 hrs by sulforhodamine B assay; type: functional; settings: OVCAR-3, 48 h
SF-295 [15] = assay: Cytotoxicity against human SF295 cells after 48 hrs by sulforhodamine B assay; type: functional; settings: SF-295, 48 h
COLO 205 [16] = assay: Cytotoxicity against human COLO205 cells after 48 hrs by sulforhodamine B assay; type: functional; settings: COLO 205, 48 h

For COc1ccc(C(=O)c2cc(OC)c(OC)c(OC)c2)cc1OP(=O)([O-])[O-].[Na+].[Na+], the solubility [1] was “soluble”.
In the case of COc1cc2c(c(O)c1OC)C(=O)c1cc(OC)c(OC)c(OC)c1C2=O, the inhibition of growth at 10 µM (MDA-MB-435) is reported as 16.9%, the inhibition of growth at 10 µM (OVCAR-3 [2]) is reported as 0% and the inhibition of growth at 10 µM (NCI/ADR-RES) is reported as 20.3%. For the same compound, the inhibition of growth at 10 µM (M14) was 0%, the inhibition of growth at 10 µM (SF-268) was 22.2% and the inhibition of growth at 10 µM (HCT-116) was 11.8%. For the same compound, the inhibition of growth at 10 µM (DU-145 [3]) was 7.83%, the inhibition of growth at 10 µM (K562) was 0% and the inhibition of growth at 10 µM (OVCAR-4) was 60.2%. For the same compound, the inhibition of growth at 10 µM (HCC 2998) was 0%, the inhibition of growth at 10 µM (SN12C) was 8.73% and the inhibition of growth at 10 µM (RXF 393) was 2.66%. The inhibition of growth at 10 µM (CCRF-CEM) was 0%, the inhibition of growth at 10 µM (MCF7 [4]) was 26.7% and the inhibition of growth at 10 µM (NCI-H460 [5]) was 9.33%. The inhibition of growth at 10 µM (Hs-578T) was 16.9%, the inhibition of growth at 10 µM (KM12) was 0% and the inhibition of growth at 10 µM (EKVX) was 13.5%. It also gave an inhibition of growth at 10 µM (A549 [6]) of 26.1%, an inhibition of growth at 10 µM (NCI-H522) of 29.5% and an inhibition of growth at 10 µM (MDA-MB-231) of 21.3%. For the same compound, the inhibition of growth at 10 µM (SK-MEL-2) was 0%, the inhibition of growth at 10 µM (COLO 205 [7]) was 0% and the inhibition of growth at 10 µM (SF-295 [8]) was 37.9%. For the same compound, the inhibition of growth at 10 µM (MDA-MB-468) was 22.4%, the inhibition of growth at 10 µM (OVCAR-5) was 7.52% and the inhibition of growth at 10 µM (UO-31) was 0%. The inhibition of growth at 10 µM (NCI-H322M) was 0%, the inhibition of growth at 10 µM (SK-OV-3) was 9.78% and the IC50 [9] was greater than 100000 nM. For the same compound, the inhibition of growth at 10 µM (SF-539) was 16.2%, the inhibition of growth at 10 µM (HCT-15) was 0% and the inhibition of growth at 10 µM (SK-MEL-28) was 15%. For the same compound, the inhibition of growth at 10 µM (CAKI-1) was 7.07%, the inhibition of growth at 10 µM (HL-60(TB)) was 6.14% and the inhibition of growth at 10 µM (UACC-62) was 6.13%.
With COc1ccc(C(=O)c2cc(OC)c(OC)c(OC)c2)cc1O [PHENSTATIN] the GI50 (A549 [10]) was 290 nM, the GI50 (HL-60) was 31 nM and the GI50 (A498) was 380 nM. The GI50 (NCI-H460 [11]) was 5.7 nM, the GI50 (DU-145 [12]) was 34 nM and the IC50 [9] was 15000 nM. It also gave a GI50 (HT-29) of 1800 nM, a GI50 (MCF7 [13]) of 34 nM and a GI50 (OVCAR-3 [14]) of 2.3 nM. The GI50 (SF-295 [15]) was 52 nM, the solubility [1] was “soluble” and the GI50 (COLO 205 [16]) was 4860 nM.
